APJ antag – APJ receptor antagonism. inhibition, % at 20 µM. CHO-K1 APJ beta-arrestin complementation, luminescence. hit rate 0.32% among 330,000. AID 2521. P35414;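 active = inhibition above about 40% at 20 µM, limit read from the data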;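 note: cells challenged with 10 nM apelin-13 agonist together with compound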
APJ ag – activates the human apelin receptor APJ; hit rate 0.11% among 330,000; P35414; activation, % at 20 µM; CHO-K1 APJ PathHunter beta-arrestin, luminescence; 0% DMSO wells, 100% apelin;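 active = activation more than six SD over the plate average, tested at 20 µM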
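assay system = CHO-K1 APJ beta-arrestin complementation cell line | input = cell density 1000 per well | dosing = compound 20 µM once, DMSO 1% | timing = compound 90 min 25 °C, reagent 1 h | measured by = luminescence from split beta-galactosidase complementation, Galacton Star/Emerald II substrate | read-out basis = APJ agonist activity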
EBI2 block – EBI2 (human) antagonism. P32249. EBI2 beta-arrestin recruitment, luminescence, 7a,25-OHC stimulated. inhibition, % at 5 µM. hit rate 0.81% among 360,000; in the data active = inhibition above about 38%;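 note: enzyme fragment complementation signal reports receptor beta-arrestin coupling in cells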
CCR6 antagonist – CCR6 (human) receptor antagonism. P51684. CHO-K1 CCR6 PathHunter beta-arrestin, luminescence, CCL20-stimulated. inhibition, % at 20 µM. hit rate 0.49% among 340,000. AID 493098;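 active = compounds whose inhibition of the agonist-driven luminescence signal at 20 µM reaches about 50%, limit read from the data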;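 note: cells stimulated with CCL20 at 14 nM final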
HTR2A ag – mouse HTR2A agonism via beta-arrestin recruitment | P35363 | CHO-K1 mHTR2A beta-arrestin complementation, luminescence; percent of 30 µM serotonin response | activation, % at 7.6 µM | hit rate 0.66% among 360,000;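 active = activation above a run cutoff, the mean activation of all tested compounds plus 3 SD, cut at about 14% in these data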
Target sequence (P35363 whole entry, looked up): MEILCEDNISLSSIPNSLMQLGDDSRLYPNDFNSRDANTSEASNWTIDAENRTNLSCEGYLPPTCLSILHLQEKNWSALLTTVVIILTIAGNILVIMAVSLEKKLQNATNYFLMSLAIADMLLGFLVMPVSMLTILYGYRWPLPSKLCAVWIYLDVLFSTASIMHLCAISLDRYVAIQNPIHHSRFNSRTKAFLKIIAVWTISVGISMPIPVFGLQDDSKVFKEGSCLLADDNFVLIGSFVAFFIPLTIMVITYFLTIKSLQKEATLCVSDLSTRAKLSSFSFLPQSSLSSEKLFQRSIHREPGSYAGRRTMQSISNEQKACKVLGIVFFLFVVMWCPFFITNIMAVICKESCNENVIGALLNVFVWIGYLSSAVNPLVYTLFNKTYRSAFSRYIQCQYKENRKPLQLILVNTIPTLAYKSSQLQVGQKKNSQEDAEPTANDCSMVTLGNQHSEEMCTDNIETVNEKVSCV
CXCR6 block – blocks human CXCR6 beta-arrestin recruitment; hit rate 0.36% among 360,000; O00574; inhibition, % at 20 µM; CHO-K1 PathHunter CXCR6 beta-arrestin, luminescence; in the data active = inhibition above about 34%, passing the limit was not always enough;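 note: antagonist mode with CXCL16 agonist at 10 nM final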
CXCR6 confirm – confirmation of human CXCR6 receptor antagonists. shares compounds with CXCR6 block. CHO-K1 CXCR6 PathHunter beta-arrestin, luminescence. inhibition, % at 20 µM. hit rate 65% among 700. AID 602409;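 active = mean inhibition over four retests above 40%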;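 note: receptor stimulated with 10 nM CXCL16 agonist; beta-galactosidase fragment complementation upon beta-arrestin recruitment to receptor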
Large screens that a line does not name were inactive (follow-up assays come after a bar, where shown). A selection: hits, their analogues and other compounds. The true share with any hit is near 2.1%.

Cn1cnc([N+](=O)[O-])c1S(=O)(=O)c1ccc(Cl)cc1	CXCR6 block 42 (no result: APJ antag, APJ ag) | CXCR6 confirm 69
COc1ccc(-c2csc(N3C(=O)CNC3=S)n2)cc1	CCR6 antagonist 60, CXCR6 block 43 (no result: APJ antag, APJ ag) | CXCR6 confirm inactive
COc1ccc(NC(=O)CN(C)C(=O)c2ccccc2SCC(=O)N2CCCC2)cc1	none
C=CC[C@H](CC(=O)N(CCO)Cc1ccccc1)C(=O)N[C@H](COC(=O)[C@H](CC=C)CC(=O)OC(C)(C)C)Cc1ccccc1	CXCR6 block 42 | CXCR6 confirm inactive
CC(=O)Oc1c(/C=C(\C#N)C(N)=O)[nH]c2ccccc12	CXCR6 block 42 (no result: APJ antag, APJ ag) | CXCR6 confirm inactive
Cc1ccc(S(=O)(=O)N2CCN(C(=O)COC(=O)COc3ccccc3)CC2)cc1	none
Cc1ccc(P(=O)(c2ccc(C)cc2)[C@@H](NC(c2ccccc2)c2ccccc2)c2ccccc2)cc1	CXCR6 block 41 (no result: APJ antag, APJ ag, CCR6 antagonist) | CXCR6 confirm 41
CCCCc1c(Cc2ccccc2)ncn1CCc1ccccc1OC	CXCR6 block 38 (no result: APJ antag, APJ ag, CCR6 antagonist) | CXCR6 confirm inactive
COc1ccccc1N1CCN(Cc2cn[nH]c2-c2ccc(F)cc2)CC1	none
CCc1cc(-c2cnnn2Cc2ccccc2)ccc1-c1cn(CC(C)C)nn1	CXCR6 block 60 (no result: APJ antag, APJ ag, CCR6 antagonist) | CXCR6 confirm inactive
Cc1ccc(/C=C/c2ccc3cccc(O)c3n2)s1	CCR6 antagonist 52, CXCR6 block 36 | CXCR6 confirm inactive
CCCn1c(C)cc(C(=O)CSc2nc3ccccc3c(=O)n2Cc2ccco2)c1C	none
O/N=C1/CCCCC1c1ccccn1 (stereo unspecified)	CXCR6 block 57 | CXCR6 confirm inactive
Cc1ccc(-c2csc3ncn(/N=C/N(C)C)c(=O)c23)o1	none
Cc1ccc(NC(=O)c2nc(S(=O)(=O)Cc3ccccc3C)ncc2Cl)cc1C	EBI2 block 56, CCR6 antagonist 61, CXCR6 block 50 | CXCR6 confirm 60
COc1ccc([C@H]2CC(=O)C=C(c3cc(C(F)(F)F)cc(C(F)(F)F)c3)C2)cc1	none
CCc1ccc(N2CC(C(=O)Nc3ccc(C)c(S(=O)(=O)N4CCOCC4)c3)CC2=O)cc1 (stereo unspecified)	none
CCCCN1C(=O)CC(C(=O)O)C1c1ccc(OC)cc1 (stereo unspecified)	none
COC(=O)c1cc(=O)n(-c2ccc(F)cc2)c(=Nc2ccc(F)cc2)s1	none
C=CCNc1nc(C(=O)OCC(=O)c2ccccc2)cs1	CXCR6 block 103 | CXCR6 confirm inactive
Cc1c(C(=O)NCc2cccc([N+](=O)[O-])c2)sc(=O)n1Cc1ccc(F)cc1	none (no result: APJ antag, APJ ag, CCR6 antagonist)
CCOC(=O)Cc1c(C)nc2c(-c3cccc(Br)c3)c[nH]n2c1=O	CXCR6 block 36 | CXCR6 confirm inactive
COc1ccc(-c2cc(Cl)cc3c(=O)c4ccccc4n(C)c23)cc1F	none
Cc1cc(C)cc(NC(=O)N2CCC(C(=O)c3ccc(F)cc3)CC2)c1	none
CCn1nc(NC(=O)C(C)C)c2cc3ccc(C)cc3nc21	none
COc1ccc(-c2c(C(=O)c3ccccc3)[nH]c(N)c2C(=O)c2ccccc2)cc1OC	CXCR6 block 42 (no result: APJ antag, APJ ag, CCR6 antagonist) | CXCR6 confirm 41
CCc1ccc2c(c1)/C(=C/C(=O)c1cccs1)C(=O)N2	EBI2 block 67, CXCR6 block 41 | CXCR6 confirm inactive
O=C(COc1ccc(Br)cc1Cl)NC(=S)N1CCc2ccccc21	CXCR6 block 57 | CXCR6 confirm 53
O=[N+]([O-])c1cc(-c2ncccn2)c([N+](=O)[O-])s1	CCR6 antagonist 85, CXCR6 block 56 | CXCR6 confirm 73
CCCC(=O)OCCNc1cc(SCCC(=O)OC)c2nonc2c1[N+](=O)[O-]	CCR6 antagonist 62, CXCR6 block 50 | CXCR6 confirm 63
CCCNC(=O)CSc1nccn1Cc1ccc(OC)cc1	none
COc1cc([N+](=O)[O-])c2ncsc2c1	none
COc1cc(NC(=O)c2cccnc2Sc2ccc(Cl)cc2)cc(OC)c1OC	none
CC1(C(=O)NS(=O)(=O)Cc2cccc(Cl)c2)CCN1C(=O)Cc1ccc(-c2ccccc2)cc1 (stereo unspecified)	none (no result: APJ antag, APJ ag, CCR6 antagonist)
Cc1ccc(-c2csc(NC(=O)CSc3ncn(-c4ccccc4)n3)n2)cc1	none
COc1cc(C(=O)NC2CC3CCCC(C2)N3CC(=O)Nc2ccccc2)cc(OC)c1OC (stereo unspecified)	CXCR6 block 62 | CXCR6 confirm 69
COc1ccccc1OCc1ccc(C(=O)N2CCN(C(=O)c3ccco3)CC2)cc1	none
CCOC(=O)CS(=O)(=O)c1nc(-c2ccccc2)cc(C(F)(F)F)n1	CXCR6 block 51 | CXCR6 confirm 44
COc1ccc(N2CCN(Cc3cc(=O)oc4cc(C)c(Cl)cc34)CC2)cc1	none
CC(=O)Nc1nc2ccccc2n1CCOc1ccccc1Cl	CXCR6 block 41 | CXCR6 confirm 66
O=C(O)c1ccc(CS(=O)(=O)c2c(Cl)cccc2Cl)o1	none
Cc1cccc(CS(=O)(=O)c2ncc(Cl)c(C(=O)NCc3ccc4c(c3)OCO4)n2)c1	CXCR6 block 57 | CXCR6 confirm 44
COC(=O)c1ccc(/C=C/c2nc3ccccc3c(=O)[nH]2)cc1	none
Cc1nn2c3ccccc3n(CC(=O)c3cccs3)c2nc1=O	none
Cc1cc(C)c2nc(NNC(=O)c3ccc(S(=O)(=O)N4CCCC(C)C4)cc3)sc2c1 (stereo unspecified)	none
Cc1ccc2nc(SC(C)C(=O)N3CCCC3)[nH]c2c1 (stereo unspecified)	none
O=C(Nc1ccc(Oc2ccccc2)cc1)c1csc([C@@H]2O[C@H](CO)[C@H](O)[C@H](O)[C@H]2O)n1	CXCR6 block 48 (no result: APJ antag, APJ ag, CCR6 antagonist) | CXCR6 confirm 52
COc1ccc(/C=N/NS(=O)(=O)c2ccccc2)cc1OC	none
CC(OC(=O)c1nc(-c2ccccc2)n(-c2ccccc2)n1)C(=O)Nc1cc(Cl)cc(Cl)c1 (stereo unspecified)	CXCR6 block 47 | CXCR6 confirm inactive
COCCN(Cc1ccccc1)C(=O)c1ccc2c(=O)n3c(nc2c1)CCC3	none
CCc1ccc(NC(=O)c2nc(S(=O)(=O)Cc3ccccc3)ncc2Cl)cc1	CXCR6 block 82 (no result: CCR6 antagonist) | CXCR6 confirm 80
Nc1nnc(SCC(=O)OCC(=O)c2ccccc2Br)s1	CXCR6 block 49 | CXCR6 confirm inactive
C=C1C(=O)C23C(O)C1CCC2C12CCCC(C)(COC(C)=O)C1C(O)C3(O)OC2 (stereo unspecified)	EBI2 block 77, CCR6 antagonist 103, CXCR6 block 76 (no result: APJ antag, APJ ag) | CXCR6 confirm 95
Cc1ccc(C)c(-c2cc(C(=O)Nc3cccnc3)c3ccccc3n2)c1	none

Screening data as filed in PubChem BioAssay.
